Results: BindingDB's records for doi:10.1021/jm701271y (Wyeth Research, 2008)

Target: Signal transducer and activator of transcription 3 (Homo sapiens, UniProt P40763)
Assay: Inhibition of STAT3 Y705 phosphorylation in human U266 cells by Western blot analysis
Summary of the method: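 Steady-state phosphorylation: exponentially growing U266 cells (1 × 10⁶ cells at 2 × 10⁵ cells/mL, RPMI1640 + 10% FBS) were treated with compound for 1 h. Cells were lysed in PhosphoSafe reagent with protease inhibitors. Western blot used primary antibodies (1:1000, 2 h) and fluorescent secondaries (1 h) at room temperature. A representative blot from several repeats is shown.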

Sequence of Signal transducer and activator of transcription 3 (P40763 whole entry): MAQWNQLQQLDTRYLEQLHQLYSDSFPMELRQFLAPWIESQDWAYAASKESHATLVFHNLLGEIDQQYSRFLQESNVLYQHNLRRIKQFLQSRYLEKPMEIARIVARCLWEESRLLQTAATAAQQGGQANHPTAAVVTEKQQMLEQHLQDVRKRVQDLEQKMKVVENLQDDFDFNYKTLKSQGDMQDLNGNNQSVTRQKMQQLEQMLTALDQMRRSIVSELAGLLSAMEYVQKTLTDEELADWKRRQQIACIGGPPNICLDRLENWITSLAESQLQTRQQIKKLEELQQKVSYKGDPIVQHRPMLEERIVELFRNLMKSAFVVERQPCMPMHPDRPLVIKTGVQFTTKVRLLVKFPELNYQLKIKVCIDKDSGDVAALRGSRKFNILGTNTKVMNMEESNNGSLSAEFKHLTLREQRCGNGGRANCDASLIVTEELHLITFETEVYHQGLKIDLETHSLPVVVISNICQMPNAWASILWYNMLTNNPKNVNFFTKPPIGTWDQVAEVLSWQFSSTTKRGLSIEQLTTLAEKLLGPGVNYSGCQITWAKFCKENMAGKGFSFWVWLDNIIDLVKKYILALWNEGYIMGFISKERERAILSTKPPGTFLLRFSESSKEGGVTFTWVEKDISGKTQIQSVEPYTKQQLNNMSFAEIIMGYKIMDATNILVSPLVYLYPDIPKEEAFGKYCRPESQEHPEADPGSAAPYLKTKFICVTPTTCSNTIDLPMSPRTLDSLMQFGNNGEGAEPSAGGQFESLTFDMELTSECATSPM

SMILES | EC50 [nM]
O=C(O)c1cn(-c2c(F)c(F)c(F)c(F)c2F)c2c(F)c(F)c(F)c(F)c2c1=O [5,6,7,8-Tetrafluoro-4-oxo-1-(pentafluoro-phenyl)-1,4-dihydroquinoline-3-carboxylic acid] | 46000
N#Cc1c(F)c(F)c(-n2cc(C(=O)OCc3ccccc3)c(=O)c3cc(F)c(F)c(F)c32)c(F)c1F [Benzyl 1-(4-Cyano-2,3,5,6-tetrafluorophenyl)-6,7,8-trifluoro-4-oxo-1,4-dihydroquinoline-3-carboxylate] | 130
N#Cc1c(F)c(F)c(-n2cc(C(=O)NCc3ccc(F)cc3)c(=O)c3cc(F)c(F)c(F)c32)c(F)c1F [1-(4-Cyano-2,3,5,6-tetrafluorophenyl)-6,7,8-trifluoro-N-(4-fluorobenzyl)-4-oxo-1,4-dihydroquinoline-3-carboxamide] | 200

Second part, the compound after the results:

EC50 [nM] | SMILES
4600 | CCOC(=O)c1cn(-c2c(F)c(F)c(F)c(F)c2F)c2c(F)c(F)c(F)c(F)c2c1=O [Ethyl 5,6,7,8-tetrafluoro-4-oxo-1-(pentafluorophenyl)-1,4-dihydroquinoline-3-carboxylate]
170 | CCOC(=O)c1cn(-c2c(F)c(F)c(C#N)c(F)c2F)c2c(F)c(F)c(F)cc2c1=O [Ethyl 1-(4-Cyano-2,3,5,6-tetrafluorophenyl)-6,7,8-trifluoro-4-oxo-1,4-dihydroquino-line-3-carboxylate]
